# In ChEMBL document CHEMBL1914314, “Acidic triazoles as soluble guanylate cyclase stimulators” (Bioorg Med Chem Lett, 2011):
# How the values were obtained:
# [1] = molecular target: T1, Soluble guanylate cyclase (Homo sapiens) (UniProt Q02153+O75343+P33402+Q02108); assay: Activation of human soluble guanylate cyclase assessed as production of cGMP in presence of nitric oxide donor, SIN-1 by LC-MS enzyme assay; type: protein-complex assay
# [2] = Activation of soluble guanylate cyclase in Sprague-Dawley rat thoracic aorta rings assessed as […] in presence of nitric oxide donor, DETA-NO; type: tissue-based
# [3] = Half life in rat at 2 mg/kg, iv; type: ADME, organism-based; parameters: dose 2 mg/kg, route intravenous; details: in vivo
# How it was run: (§1)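 Rats dosed iv at 2 mg/kg. Clearance, volume of distribution at steady state and half-life derived after iv dosing.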
# [4] = Intrinsic clearance in human liver microsomes assessed per mg of protein; type: ADME, Microsome
# How it was run: (§2)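 Intrinsic metabolic clearance in liver microsomes, expressed as µL/min/mg protein.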
# [5] = Octanol-buffer partition coefficient, log D of the compound at pH 7.4; type: physicochemical
# How it was run: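 LogD measured by partition between octanol and pH 7.4 buffer.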
# [6] = Volume of distribution at steady state in rat at 2 mg/kg, iv; type: ADME, organism-based; parameters: dose 2 mg/kg, route intravenous; details: in vivo, read-out: Vdss; how it was run: as §1
# [7] = molecular target: T2, CYP1A2 (Homo sapiens, UniProt P05177); assay: Inhibition of CYP1A2 at 3 uM; type: ADME
# T2 sequence (P05177 whole entry): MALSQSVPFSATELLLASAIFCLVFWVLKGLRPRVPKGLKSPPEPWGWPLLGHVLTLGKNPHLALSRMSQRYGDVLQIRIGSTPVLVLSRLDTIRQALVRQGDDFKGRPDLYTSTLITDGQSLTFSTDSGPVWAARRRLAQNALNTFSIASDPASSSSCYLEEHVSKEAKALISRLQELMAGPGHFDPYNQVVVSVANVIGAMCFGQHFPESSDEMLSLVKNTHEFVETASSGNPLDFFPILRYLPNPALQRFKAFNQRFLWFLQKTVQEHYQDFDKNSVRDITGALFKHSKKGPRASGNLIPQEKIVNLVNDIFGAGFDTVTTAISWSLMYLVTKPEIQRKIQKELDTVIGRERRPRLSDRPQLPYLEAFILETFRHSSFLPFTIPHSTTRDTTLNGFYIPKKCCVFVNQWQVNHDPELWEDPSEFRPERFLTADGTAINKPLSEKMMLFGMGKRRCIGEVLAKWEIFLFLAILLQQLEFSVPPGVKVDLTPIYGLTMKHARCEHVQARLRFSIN
# [8] = Oral bioavailability in rat at 2 mg/kg; type: ADME, organism-based; details: in vivo
# How it was run: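 Rats dosed orally at 2 mg/kg. Bioavailability determined after oral dosing, with a 2 mg/kg iv arm for reference.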
# [9] = Apparent permeability from apical to basolateral side in dog RRCK cells; type: ADME, cell-based, Canis lupus familiaris, MDCKII-LE; details: MDCK
# How it was run: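 Passive permeability measured in RRCK cells as Papp A→B, in units of 10^-6 cm/s.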
# [10] = Clearance in rat at 2 mg/kg, iv; type: ADME, organism-based; parameters: dose 2 mg/kg, route intravenous; details: in vivo; how it was run: as §1
# [11] = molecular target: T1, Soluble guanylate cyclase (Homo sapiens); assay: Activation of human soluble guanylate cyclase assessed as production of cGMP in presence of nitric oxide donor, SIN-1 by FP assay; type: protein-complex assay
# How it was run: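 Purified human sGC with the NO donor SIN-1 present. Enzyme converts GTP to cGMP, and the cGMP binds a cGMP-specific antibody included in the reactions. Read-out is fluorescence polarization.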
# [12] = Activation of soluble guanylate cyclase in Sprague-Dawley rat thoracic aorta rings assessed as inhibition of noradrenaline-evoked vasoconstriction in presence of nitric oxide donor, DETA-NO
# [13] = Intrinsic clearance in rat liver microsomes assessed per mg of protein; type: ADME, Microsome; how it was run: as §2
# [14] = molecular target: Voltage-gated inwardly rectifying potassium channel KCNH2 (Homo sapiens, UniProt Q12809); assay: Inhibition of human ERG
# Voltage-gated inwardly rectifying potassium channel KCNH2, sequence (Q12809 whole entry): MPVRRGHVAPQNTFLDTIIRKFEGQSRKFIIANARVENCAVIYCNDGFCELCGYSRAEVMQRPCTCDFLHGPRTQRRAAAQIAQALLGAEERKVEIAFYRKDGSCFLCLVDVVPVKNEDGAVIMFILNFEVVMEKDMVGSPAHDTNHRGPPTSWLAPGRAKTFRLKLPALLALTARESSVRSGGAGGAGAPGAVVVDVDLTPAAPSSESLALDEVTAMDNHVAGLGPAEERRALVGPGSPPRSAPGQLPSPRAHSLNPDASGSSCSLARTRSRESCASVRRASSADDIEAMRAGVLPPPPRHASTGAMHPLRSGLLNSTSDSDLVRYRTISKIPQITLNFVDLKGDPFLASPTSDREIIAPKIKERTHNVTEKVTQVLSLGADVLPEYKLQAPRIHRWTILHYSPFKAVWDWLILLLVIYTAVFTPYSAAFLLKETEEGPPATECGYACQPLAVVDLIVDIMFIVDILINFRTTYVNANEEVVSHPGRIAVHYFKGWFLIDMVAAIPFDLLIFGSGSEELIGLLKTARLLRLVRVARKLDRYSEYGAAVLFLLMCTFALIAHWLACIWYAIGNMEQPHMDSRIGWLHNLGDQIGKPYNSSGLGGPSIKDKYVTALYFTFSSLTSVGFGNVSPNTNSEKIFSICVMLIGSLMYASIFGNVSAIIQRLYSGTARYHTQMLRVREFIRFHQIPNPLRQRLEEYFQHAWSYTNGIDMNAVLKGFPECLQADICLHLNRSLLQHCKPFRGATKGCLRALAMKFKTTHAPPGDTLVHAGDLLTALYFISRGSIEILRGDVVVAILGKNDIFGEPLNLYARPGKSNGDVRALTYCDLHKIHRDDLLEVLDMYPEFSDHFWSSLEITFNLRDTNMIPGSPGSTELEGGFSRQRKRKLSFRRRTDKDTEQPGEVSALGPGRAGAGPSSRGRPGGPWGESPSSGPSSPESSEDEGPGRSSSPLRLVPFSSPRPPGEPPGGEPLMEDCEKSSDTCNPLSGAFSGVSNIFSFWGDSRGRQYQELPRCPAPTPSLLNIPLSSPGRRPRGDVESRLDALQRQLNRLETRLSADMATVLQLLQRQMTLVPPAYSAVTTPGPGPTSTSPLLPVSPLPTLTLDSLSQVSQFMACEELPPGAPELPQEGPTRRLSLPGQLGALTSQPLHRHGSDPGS
# [15] = Apparent permeability of the compound by PAMPA assay; type: ADME
# How it was run: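 Passive permeability from a PAMPA screen, as Papp in units of 10^-6 cm/s.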
SMILES,EC10 [1] [nM],IC50 [2] [nM],half-life [3] [h],microsomal CLint [4] [µL/min/mg],logD [5],Vd [6] [L/kg],inhibition at 3 µM [7] [%],bioavailability [8] [%],Papp A→B [9] [×10⁻⁶ cm/s],clearance [10] [mL/min/kg],EC20 [11] [nM],IC50 [12] [nM],microsomal CLint [13] [µL/min/mg],Papp [15] [×10⁻⁶ cm/s],INH [14] [µM]
Nc1nc(-c2nn(Cc3ccccc3F)c3ncccc23)nc(N)c1N1CCOCC1,44,,,,3.1,,,,,,11,11,,,
OCc1ccc(-c2nn(Cc3ccccc3)c3ccccc23)o1,3360,,,212,3.7,,69,,6,,,,,,
NC(=O)c1n[nH]c(-c2nc(Cc3ccccc3F)c3ccccn23)n1,2810,,,< 8,2.8,,16,,13,,,,,,
FC(F)(F)c1n[nH]c(-c2nc(Cc3cncnc3)c3ccccn23)n1,210,,4.1,< 7,1.8,3.7,82,61,19,9.9,80,60,< 16,,> 10
Cc1ncc(Cc2nc(-c3nc(C(F)(F)F)n[nH]3)n3ccccc23)cn1,366,,,< 8,2.1,,5,,27,,245,,,,
Fc1ccccc1Cc1nc(-c2nc(Cc3ccccc3)n[nH]2)n2ccccc12,840,,,,,,29,,0.5,,554,,,,
Cc1ncc(Cn2nc(-c3nc(C(F)(F)F)n[nH]3)c3cccnc32)cn1,,,,< 7,,,< 5,,,,58,,,27,
CS(=O)(=O)c1n[nH]c(-c2nc(Cc3ccccc3F)c3ccccn23)n1,1340,,,14,1.2,,3,,,,,,,,
Cc1ncc(Cc2nc(-c3nc(C(F)(F)F)n[nH]3)n3cccc(F)c23)cn1,,,,< 8,2,,15,,23,,73,,,,
Fc1ccccc1Cc1nc(-c2ncn[nH]2)n2ccccc12,2800,,,175,3.3,,39,,8,,,,,,

# Now from value to compound, other results behind:
EC10 [1] [nM],IC50 [2] [nM],half-life [3] [h],microsomal CLint [4] [µL/min/mg],logD [5],Vd [6] [L/kg],inhibition at 3 µM [7] [%],bioavailability [8] [%],Papp A→B [9] [×10⁻⁶ cm/s],clearance [10] [mL/min/kg],EC20 [11] [nM],IC50 [12] [nM],microsomal CLint [13] [µL/min/mg],Papp [15] [×10⁻⁶ cm/s],SMILES,INH [14] [µM]
60,33,4.7,< 11,3.2,3.1,20,66,20,8,22,,,,Fc1ccccc1Cn1nc(-c2nc(C(F)(F)F)n[nH]2)c2cccnc21,
658,,,20,3.9,,66,,17,,1070,,,,Fc1ccccc1Cc1nc(-c2nc(C(F)(F)F)n[nH]2)c2ccccn12,
470,,,72,3.8,,57,,6,,281,40,,,Fc1ccccc1Cc1nc(-c2nc(C(F)(F)F)n[nH]2)n2ccccc12,
393,,,124,3.3,,23,,1,,,,,,Cc1n[nH]c(-c2nc(Cc3ccccc3F)c3ccccn23)n1,
724,,,17,2.5,,17,,28,,221,,,,Fc1ccccc1Cc1nc(-c2nc(C(F)(F)F)n[nH]2)n2cccnc12,
224,,,,,,,,,,,,,,Fc1ccccc1Cc1nc(-c2nc(C(F)(F)F)n[nH]2)c2cccnn12,
507,,,62,3.8,,49,,0.2,,,,,,Fc1ccccc1Cc1nc(-c2nc(C(F)F)n[nH]2)n2ccccc12,
1170,,,92,4.2,,31,,3,,,,,,Fc1ccccc1Cc1nc(-c2nc(C(F)(F)C(F)(F)F)n[nH]2)n2ccccc12,
